Reference: paper PMC10955609 (Clinical and Translational Science, 2024)

Columns and labels:
[1] = system: imiquimod (IMQ)-induced skin inflammation (TLR7 activation); assay: IMQ skin challenge: skin perfusion; assay type: in vivo, human; conditions: for Erythema: GMR of treatment effect vs. placebo (90% CrI): same dosing; for Clinical evaluation of skin reactions (visual grading): vs placebo
Summary of the method: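 Healthy men (12 per arm) took test compound (120 or 100 mg), placebo or prednisolone 20 mg b.i.d. orally for 7 days. From Day 3, 5% imiquimod cream (100 mg) went daily on tape-stripped back skin under 12-mm occlusion chambers for 3 days. Erythema (3D imaging), LSCI perfusion and CEA were read at baseline, 24, 48 and 72 h. Bayesian repeated-measures ANCOVA used log-transformed change from baseline.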

[2] = system: imiquimod (IMQ)-induced skin inflammation (TLR7 activation); assay: Skin suction blister fluid analysis after IMQ challenge; assay type: in vivo, human; conditions: for Responses of CD8+ T cells and dendritic cells in suction blister fluid: 72 h after start of IMQ challenge; for IMQ-driven IP-10 and MxA in skin suction blister exudate: analysis on Day 6
Summary of the method: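 Suction blisters were raised by negative-pressure device on imiquimod-inflamed back skin at baseline and 24, 48 and 72 h after challenge start. Subjects were healthy men, 12 per arm, on oral twice-daily treatment begun 2 days before challenge. Blister fluid was analysed for immune cell subsets by flow cytometry and for cytokines/chemokines by multiplex immunoassay.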

[3] = system: LPS-driven systemic inflammation (TLR4 activation); assay: Systemic intravenous LPS challenge; assay type: in vivo, human; conditions: for Mild increase in core temperature after LPS: 2–6 h after i.v. LPS challenge; for LPS-driven increases in systolic blood pressure and pulse rate / Anti-inflammatory cytokine IL-10 after LPS challenge: compared with placebo; for Suppression of circulating TNF-α response vs. placebo / Anti-inflammatory cytokine IL-10 after LPS challenge / LPS-induced increases in IL-8, CRP and procalcitonin / IL-6 (blood): GMR of treatment effect vs. placebo (90% CrI) / TNF-α (blood): GMR of treatment effect vs. placebo (90% CrI): i.v. LPS challenge; for Suppression of circulating TNF-α response vs. placebo: averaged 0.5 to 6 h after LPS; for LPS-induced increases in IL-8, CRP and procalcitonin: vs placebo; for IL-6 (blood): GMR of treatment effect vs. placebo (90% CrI) / TNF-α (blood): GMR of treatment effect vs. placebo (90% CrI): same dosing
Summary of the method: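 On Day 7 of twice-daily oral treatment (12 healthy men per arm), purified E. coli O113 LPS 1 ng/kg in glucose 2.5%–NaCl 0.45% was given as a 2-min i.v. infusion. Hydration infusion ran from 2 h before to 6 h after. Cytokines, acute phase proteins, leukocytes, pulse, blood pressure and temperature were followed from 0.5 to 24 h. Bayesian repeated-measures ANCOVA gave GMR vs placebo (90% CrI).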

[4] = system: LPS (TLR4 agonist)-driven cytokine release in whole blood; assay: Ex vivo whole blood challenge with LPS; assay type: cell-based, human
Summary of the method: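 Blood was drawn from healthy men, 12 per arm, at two baselines (Day −1, Day 1) and on Day 6 of oral twice-daily dosing. Challenges were run in duplicate at 37°C for 24 h: LPS 0.1 ng/mL or R848 0.35 μg/mL in prefilled culture tubes, and IL-1β 125 ng/mL in sodium heparin tubes. Supernatant cytokines were measured by multiplex immunoassay.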

[5] = PK in plasma and skin suction blister fluid; assay type: in vivo, human; conditions: for Individual suction blister fluid versus plasma ratio, geometric mean (CV): Day 6; for Total concentration in blister fluid, geometric mean (CV): Day 6, 2–4 h after drug intake, unchallenged skin
Summary of the method: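 Healthy men, 12 per arm, took test compound orally twice daily for 7 days. Total drug was measured in plasma and suction blister fluid on Day 6, […], and reported as geometric mean (CV). Blister-fluid-to-plasma ratios were calculated per subject.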

[6] = Safety monitoring; assay type: in vivo, human; conditions: safety analysis set; BAY groups N = 13, prednisolone N = 12; 7 days b.i.d.
[7] = system: LPS (TLR4)-driven TNF-α release in whole blood; conditions: 120 mg b.i.d. BAY1834845, 100 mg b.i.d. BAY1830839; ref multiple ascending dose phase I studies; cited from earlier work
[8] = system: imiquimod (IMQ)-induced psoriasis; conditions: mice, compared with vehicle; cited from earlier work
[9] = 120 mg b.i.d. BAY1834845, 100 mg b.i.d. BAY1830839; ref multiple ascending dose phase I studies; cited from earlier work
[10] = system: IL-1β-induced cytokines; conditions: upregulation in comparison with vehicle control also reported; cited from earlier work

SMILES: CC(C)(O)CCn1cc2cc(NC(=O)c3cccc(C(F)(F)F)n3)c(C(C)(C)O)cc2n1 [BAY1830839]
- Erythema: GMR of treatment effect vs. placebo (90% CrI) [1]: 0.83
- Erythema: GMR of treatment effect vs. placebo (90% CrI) ([1]; listed as BAY 1830839): 0.83 (0.67, 0.99)
- Clinical evaluation of skin reactions (visual grading) [1]: less severe inflammatory reaction
- Responses of CD8+ T cells and dendritic cells in suction blister fluid [2]: suppressed
- IMQ-driven IP-10 and MxA in skin suction blister exudate [2]: strongly suppressed
- Mild increase in core temperature after LPS [3]: without suppressing
- LPS-driven increases in systolic blood pressure and pulse rate [3]: suppressed
- Suppression of circulating TNF-α response vs. placebo [3]: ≥ 80%
- Anti-inflammatory cytokine IL-10 after LPS challenge [3]: did not lead to an increase
- LPS-induced increases in IL-8, CRP and procalcitonin [3]: inhibited
- IL-6 (blood): GMR of treatment effect vs. placebo (90% CrI) [3]: 0.26 (0.17, 0.34)
- TNF-α (blood): GMR of treatment effect vs. placebo (90% CrI) [3]: 0.14 (0.09, 0.19)
- Inhibition of TLR4-driven IL-6 in ex vivo whole blood challenge [4]: 73%
- Inhibition of TLR4-driven TNF-α in ex vivo whole blood challenge [4]: 75%
- Individual suction blister fluid versus plasma ratio, geometric mean (CV) [5]: 0.59 (16.2%)
- Total concentration in blister fluid, geometric mean (CV) [5]: 3.0 (28.3%) mg/L
- Any treatment-emergent AE [6]: 8 (61.5%) n (%) of participants
- Mean suppression of TNFα (TLR4-cytokine release in ex vivo whole blood assay) [7]: 70%
- Severity of psoriasis-like lesions; extent of erythema, skin thickening and scaling [8]: significantly reduced
- Systemic exposure [9]: 4.3 (42.8%) mg/L

SMILES: CC(C)(O)c1cc2nn(CCS(C)(=O)=O)cc2cc1NC(=O)c1cccc(C(F)(F)F)n1 [BAY1834845, zabedosertib]
- Erythema: GMR of treatment effect vs. placebo (90% CrI) [1]: 0.75
- Erythema: GMR of treatment effect vs. placebo (90% CrI) ([1]; listed as BAY 1834845): 0.75 (0.60, 0.89)
- Clinical evaluation of skin reactions (visual grading) [1]: less severe inflammatory reaction
- Responses of CD8+ T cells and dendritic cells in suction blister fluid [2]: suppressed
- IMQ-driven IP-10 and MxA in skin suction blister exudate [2]: strongly suppressed
- Mild increase in core temperature after LPS [3]: without suppressing
- LPS-driven increases in systolic blood pressure and pulse rate [3]: suppressed
- Suppression of circulating TNF-α response vs. placebo [3]: ≥ 80%
- Anti-inflammatory cytokine IL-10 after LPS challenge [3]: did not lead to an increase
- LPS-induced increases in IL-8, CRP and procalcitonin [3]: inhibited
- IL-6 (blood): GMR of treatment effect vs. placebo (90% CrI) [3]: 0.27 (0.18, 0.36)
- TNF-α (blood): GMR of treatment effect vs. placebo (90% CrI) [3]: 0.20 (0.13, 0.27)
- Inhibition of TLR4-driven IL-6 in ex vivo whole blood challenge [4]: approximately 50%
- Inhibition of TLR4-driven TNF-α in ex vivo whole blood challenge [4]: approximately 50%
- Individual suction blister fluid versus plasma ratio, geometric mean (CV) [5]: 0.43 (22.7%)
- Total concentration in blister fluid, geometric mean (CV) [5]: 2.6 (32.3%) mg/L
- Mean suppression of TNFα (TLR4-cytokine release in ex vivo whole blood assay) [7]: 40%
- Severity of psoriasis-like lesions; extent of erythema, skin thickening and scaling [8]: significantly reduced
- Systemic exposure [9]: 5.2 (19.4%) mg/L

SMILES: CC[C@@H]1[C@H](F)C(=O)N[C@@H]1COc1nccc2cc(C(N)=O)c(OC)cc12 [PF‐06650833]
- Effects on IL-1β-induced cytokines [10]: weak effects

SMILES: C[C@]12C=CC(=O)C=C1CC[C@@H]1[C@@H]2[C@@H](O)C[C@@]2(C)[C@H]1CC[C@]2(O)C(=O)CO [Prednisolone, prednisolone, reference compound]
- Erythema: GMR of treatment effect vs. placebo (90% CrI) [1]: 0.86 (0.69, 1.02)
- Erythema: GMR of treatment effect vs. placebo (90% CrI) ([1]; listed as prednisolone): 0.86
- Responses of CD8+ T cells and dendritic cells in suction blister fluid [2]: suppressed
- Responses of NK cells and classical monocytes in suction blister fluid ([2]; 72 h post-challenge, after preceding increase up to 48 h): markedly suppressed
- IMQ-driven IP-10 and MxA in skin suction blister exudate [2]: strongly suppressed
- Anti-inflammatory cytokine IL-10 after LPS challenge [3]: induced
- IL-6 (blood): GMR of treatment effect vs. placebo (90% CrI) [3]: 0.31 (0.21, 0.41)
- TNF-α (blood): GMR of treatment effect vs. placebo (90% CrI) [3]: 0.31 (0.20, 0.41)
